Test results taken from ChEMBL document CHEMBL1649209, “Improved murine model of malaria using Plasmodium falciparum competent strains and non-myelodepleted NOD-scid IL2Rgammanull mice engrafted with human erythrocytes” (2009).
The source made the active and inactive calls. No cut-off for these calls is given here.

Legend:
[1] = test system: Plasmodium falciparum; experiment: Antimalarial activity against Plasmodium falciparum Pf3D70087/N9 infected in immunodeficient HM-IL2Rgamma null mouse after 7 days; format: functional
Procedure, shortened: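 Four-day test in female NOD-scid IL2Rγnull mice engrafted by daily i.p. injections of human erythrocytes. Mice were infected i.v. with 20 × 10^6 Pf3D70087/N9-infected hE, then randomized 3 days later (3/group) and dosed orally once daily for 4 days. Day-7 parasitemia was measured by SYTO-16/TER-119 flow cytometry relative to vehicle. ED90 came from a sigmoid dose-response fit.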

[2] = test system: Plasmodium falciparum; experiment: Antimalarial activity against Plasmodium falciparum Pf3D70087/N9 infected in immunodeficient HM-beta2 m null mouse after 7 days; format: functional
[3] = test system: Plasmodium falciparum; experiment: Antimalarial activity against Plasmodium falciparum PfV1S0176/N10 infected in immunodeficient HM-IL2Rgamma null mouse after 7 days; format: functional
[4] = test system: Plasmodium falciparum; experiment: Antimalarial activity against Plasmodium falciparum Pf3D70087/N9 infected in immunodeficient HM-IL2Rgamma null mouse assessed as decreased parasitemia at 50 mg/kg, po for 4 days after 28 days; format: functional, organism-based; parameters: dose 50 mg/kg
Procedure, shortened: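 Engrafted NOD-scid IL2Rγnull mice each carried about […] Pf3D70087/N9-infected hE. They were dosed orally at 50 mg/kg once daily for four consecutive days. Peripheral blood was checked for parasites up to at least 28 days after treatment ended.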

Row | Compound | ED90 [1] | ED90 [2] | ED90 [3] | Activity [4]
1 | CCN(CC)CCCC(C)Nc1ccnc2cc(Cl)ccc12 (stereo not drawn) [CHLOROQUINE] | 4.9 mg/kg | 4.4 mg/kg | >50 mg/kg | Active
2 | C[C@H]1[C@H](OC(=O)CCC(=O)O)O[C@@H]2O[C@@]3(C)CC[C@H]4[C@H](C)CC[C@@H]1[C@@]24OO3 [ARTESUNATE] | 12.9 mg/kg | 12.7 mg/kg | <20 mg/kg | –
3 | Cc1[nH]c(CO)c(-c2ccc(Oc3ccc(OC(F)(F)F)cc3)cc2)c(=O)c1Cl | 0.6 mg/kg | 0.6 mg/kg | <1 mg/kg | –
4 | CCc1nc(N)nc(N)c1-c1ccc(Cl)cc1 [PYRIMETHAMINE] | 0.5 mg/kg | 0.9 mg/kg | >50 mg/kg | –
